Sampled rows, rich in hits. Any-hit rate of the full collection: about 5.3%.
T cruzi repl – blocks replication of Trypanosoma cruzi. T. cruzi beta-gal in NIH3T3, luminescence, 90 h. inhibition, % (concentration not given with the values). 1.4% of 300,000 active. AID 1885;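 active = mean inhibition across valid replicates above about 55%, limit read from the data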;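 also: signal also drops with host cell toxicity which is not excluded here; higher percent means less beta-gal luminescence so fewer parasites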
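Test system: β-gal T. cruzi (Tulahuen C4) inside NIH/3T3 cells / Quantity: 5,000 cells/well / Measured by: luminescence from GalScreen with 0.05% NP40, read after 60 min / Medium: DMEM plus 2% FBS / Measure: parasite load inhibition, % / Reagent: Tulahuen C4 trypomastigotes, 5000/well / Schedule: co-culture of at least 90 h after 3 h attachment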
Beta cell apopt – beta cell apoptosis inhibition. INS-1E cytokine-induced death, ATP luminescence, 48 h; percent of positive-control rescue, neutral wells zero. protection from apoptosis, % (concentration not given with the values). 0.8% of 300,000 active;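 active = Every replicate reaches about 75%, or at least half do and their mean reaches it too, limit read from the data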;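 also: higher means more ATP so stronger rescue from cytokine killing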
Calb FLC – affects C. albicans growth with fluconazole | C. albicans CaCi-2 + fluconazole, Alamar Blue growth, 48 h | AID 1979 | 0.57% of 300,000 active | growth inhibition, % (test concentration not listed);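 active = growth inhibition above about 58% in most replicates, limit read from the data, passing the limit was not always enough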;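 also: all wells also contain fluconazole at 8 µg/ml as a sub-toxic cotreatment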
CSC inhib – cancer stem cell inhibition; 1.1% of 300,000 active; inhibition, % at 7.5 µM; cancer stem cell-like cells viability, luminescence; AID 2717; in the data active = inhibition above about 75%; tested in HMLE shEcad cells
Mdm2 MdmX PPI – disrupts the human Mdm2-MdmX interaction. inhibition, % at 8 µM. SaOS-2 split-luciferase Mdm2/MdmX complementation, luminescence. 3% of 330,000 active. AID 485346;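 active = inhibition of at least 50% at 8 µM in the primary screen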
Target sequence (O15151 whole entry, looked up): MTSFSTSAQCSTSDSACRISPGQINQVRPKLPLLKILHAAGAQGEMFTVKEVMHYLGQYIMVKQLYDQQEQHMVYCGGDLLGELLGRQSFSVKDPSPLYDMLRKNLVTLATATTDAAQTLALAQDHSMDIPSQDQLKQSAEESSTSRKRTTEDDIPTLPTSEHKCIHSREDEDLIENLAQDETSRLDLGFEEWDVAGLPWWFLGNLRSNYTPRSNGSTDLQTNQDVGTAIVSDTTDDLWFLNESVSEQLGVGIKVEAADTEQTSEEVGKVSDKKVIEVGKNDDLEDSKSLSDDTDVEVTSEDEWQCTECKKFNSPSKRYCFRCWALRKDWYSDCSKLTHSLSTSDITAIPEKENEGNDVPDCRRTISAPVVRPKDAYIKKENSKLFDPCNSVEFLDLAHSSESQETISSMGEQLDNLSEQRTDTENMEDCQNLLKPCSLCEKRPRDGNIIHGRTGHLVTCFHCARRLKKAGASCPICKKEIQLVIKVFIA
Target sequence (Q00987 whole entry, looked up): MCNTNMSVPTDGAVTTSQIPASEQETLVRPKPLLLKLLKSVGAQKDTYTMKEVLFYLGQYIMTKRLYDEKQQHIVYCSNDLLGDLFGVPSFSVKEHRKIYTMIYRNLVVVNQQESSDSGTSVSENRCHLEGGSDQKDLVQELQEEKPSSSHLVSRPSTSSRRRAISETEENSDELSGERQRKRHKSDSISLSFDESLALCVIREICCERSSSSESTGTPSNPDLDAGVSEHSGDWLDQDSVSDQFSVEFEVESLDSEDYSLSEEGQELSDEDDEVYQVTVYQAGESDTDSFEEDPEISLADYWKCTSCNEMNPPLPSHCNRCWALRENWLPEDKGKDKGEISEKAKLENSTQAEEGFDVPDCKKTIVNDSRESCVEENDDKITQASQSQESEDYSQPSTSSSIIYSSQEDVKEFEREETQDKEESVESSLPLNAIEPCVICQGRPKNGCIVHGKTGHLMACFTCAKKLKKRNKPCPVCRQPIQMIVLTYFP
NALP3 yeast inh – inhibitors of NALP3 inflammasome in yeast. inhibition, % at 10 µM. 0.39% of 330,000 active. Yeast reconstituted NLRP3/ASC/caspase-1, beta-gal luminescence, 24 h. AID 2825;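 active = inhibition of 50% or more; inactive = inhibition below 50%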
Mdm2-MdmX conf – confirmation of human Mdm2/MdmX interaction inhibitors; inhibition, % at 8 µM; AID 489028; Mdm2-MdmX binding, luminescent assay; 55% of 10,000 active; shares compounds with Mdm2 MdmX PPI; in the data active = inhibition above about 40%
FLuc counter – counter-screen for Mdm2/MdmX inhibitors: full-length luciferase; inhibition, % at 8 µM; AID 504607; shares compounds with Mdm2 MdmX PPI; SaOS-2 full-length luciferase counterscreen, luminescence; 77% of 6,200 active;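 active = mean inhibition at 8 µM reaching about 37%, which flags the compound as non-specific, limit read from the data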;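 also: p53-null SaOS-2 cells with luciferase driven by a doxycycline-inducible promoter; compound on cells about two nights before reading with doxycycline added after day one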
Of the large screens only hits and unclear results are named; the others gave an inactive call (follow-up assays come after a bar, where shown).

CN(C)c1ccc(-c2nn3c(-c4ccccc4Cl)nnc3s2)cc1	Mdm2 MdmX PPI 53 | Mdm2-MdmX conf 66 | FLuc counter 65
Cc1cc(NC(=O)CCSc2nc(-c3ccco3)cc(C(F)(F)F)n2)no1	none
Cn1c2ccccc2c2c(C(=O)NCC3CCCO3)cn(C3CCCC3)c(=O)c21 (centres undefined)	none
Cc1ccc(C2=NN(C(=O)CSc3nccn3C)C(c3ccco3)C2)cc1 (centres undefined)	Mdm2 MdmX PPI 65 (no result: Beta cell apopt) | Mdm2-MdmX conf 57 | FLuc counter 68
Clc1ccc(OCCCN2CCCCC2)c(Br)c1	none
Oc1c(N=NC(=S)Nc2ccccc2F)c2ccccc2n1Cc1ccc(F)cc1	T cruzi repl 66.5, Mdm2 MdmX PPI 59.4 | Mdm2-MdmX conf 47.0 | FLuc counter 55.2
Cc1nn(C)c(C)c1NC(=O)CSc1nc(Cc2ccccc2)nc2c1cnn2-c1ccccc1	Mdm2 MdmX PPI 94 | Mdm2-MdmX conf 57 | FLuc counter 103
O=C(c1ccc(Cl)s1)N1CCc2ccccc21	none
O=C(C[n+]1cc(-c2ccccc2)n2c1CCCCC2)c1ccc(Br)cc1	none
COc1ccccc1-c1nnc2sc(-c3ccc(N(C)C)cc3)nn12	Mdm2 MdmX PPI 69 | Mdm2-MdmX conf 68 | FLuc counter 94
CC(=O)Nc1ccc(NC(=O)C(C)Oc2ccccc2F)cc1 (centres undefined)	none
O=C(C1CCCN(c2ncnc3c2nc2n3CCCCC2)C1)N1CCN(c2cccc(Cl)c2)CC1 (centres undefined)	Mdm2 MdmX PPI 56.7 | Mdm2-MdmX conf inactive
Cc1coc2c1C(=O)C(=O)c1c-2ccc2c(C)cccc12	Mdm2 MdmX PPI 65 | Mdm2-MdmX conf inactive
O=C(/C=C/c1ccco1)NC(=S)Nc1ccc(N2CCOCC2)c(Cl)c1	none
O=C(c1ccc(Cl)c(Cl)c1)N1CCC(=O)N(C(COCc2cccc(C(F)(F)F)c2)Cc2ccccc2)CC1 (centres undefined)	Mdm2 MdmX PPI 51 | Mdm2-MdmX conf inactive
Cc1[nH]c2ccccc2c1/C=N/Nc1nc(Nc2ccc(F)cc2)nc(N2CCOCC2)n1	Mdm2 MdmX PPI 86.7 (no result: T cruzi repl) | Mdm2-MdmX conf inactive | FLuc counter 100.9
Cc1sc2ncnc(Sc3nnnn3-c3ccccc3)c2c1C	Mdm2 MdmX PPI 88 | Mdm2-MdmX conf 48 | FLuc counter inactive
Cc1cc(Br)ccc1NC(=O)CN1CCN(c2ccccn2)CC1	none
CC(C)(C)NC(=S)N/N=C/c1c(Cl)cccc1Cl	none
Cc1cc(C)cc(-n2ncc3c2CCCC3NC(=O)c2csnn2)c1 (centres undefined)	none
O=c1[nH]nc(-c2ccccc2)c2ccccc12	none
Cc1oc2cc(O)ccc2c(=O)c1Oc1ccc2ccccc2c1	none
CCOC(=O)Cc1csc(NC(=O)c2cccc(OC)c2)n1	none
COc1ccc2[nH]c(=O)c3c(c2c1)OC(C)(C)C=C3	Mdm2 MdmX PPI 90 | Mdm2-MdmX conf 75 | FLuc counter 57
CS(=O)(=O)Nc1ccc(C(=O)NC2CCCCC2)cc1	none
S=C(NC1CC1)N1CCc2ccccc2C1	none
O=C(Nc1ccncc1)c1ccc(Cl)cc1	none
O=C(Nc1ccc([N+](=O)[O-])cc1)C(Cc1ccccc1)N1C(=O)c2cccc3cccc(c23)C1=O (centres undefined)	Mdm2 MdmX PPI 63 (no result: Beta cell apopt) | Mdm2-MdmX conf inactive
CN(C)C1CCN(Cc2cc(COCc3ccccc3)c3cccnc3c2O)C1 (centres undefined)	Beta cell apopt 77, Mdm2 MdmX PPI 67 (no result: T cruzi repl, Calb FLC, CSC inhib) | Mdm2-MdmX conf 71 | FLuc counter inactive
CC(=O)c1cccc(OCC(O)CN2CCN(S(=O)(=O)c3c(F)cccc3F)CC2)c1 (centres undefined)	none (no result: Calb FLC)
COc1ccc(C(=O)O/N=C(\N)c2ccc(OC)c(OC)c2)cc1	Mdm2 MdmX PPI 85.9 | Mdm2-MdmX conf inactive
COC(=O)c1nonc1NCn1nnc2ccccc21	none
COc1ccc2cc3c(N)nn(C(=O)c4ccccc4Cl)c3nc2c1	Mdm2 MdmX PPI 92.6 | Mdm2-MdmX conf 93.3 | FLuc counter 50.6
Cc1cc(C)nc(N2CCCC(C(=O)NC3CCCC3)C2)n1 (centres undefined)	none (no result: CSC inhib)
Oc1c(N=NC(=S)Nc2ccccc2F)c2ccccc2n1Cc1cccc(Cl)c1	T cruzi repl 57.4, Mdm2 MdmX PPI 58.6 | Mdm2-MdmX conf inactive
Cc1ccccc1OCC(=O)Nc1nnc(-c2ccco2)s1	none
Cc1ccc(C(=O)C[n+]2cc(-c3ccc(C)cc3)n3c2CCCCC3)cc1	T cruzi repl 69, Beta cell apopt 125, Calb FLC 88, Mdm2 MdmX PPI 53 | Mdm2-MdmX conf 54 | FLuc counter 48
OC1CCCN(c2c3c(nc4cc(-c5cccc(Cl)c5)nn24)CCC3)C1 (centres undefined)	none (no result: Beta cell apopt, CSC inhib)
Oc1[nH]c2ccccc2c1N=Nc1ccccc1	none
CCN(CC)CCNC(=O)c1ccc(NC(=O)c2cn(-c3ccc(F)cc3)nc2-c2cccc(OC)c2)cc1	T cruzi repl 65, Mdm2 MdmX PPI 96 | Mdm2-MdmX conf 58 | FLuc counter inactive
COc1ccccc1NS(=O)(=O)c1cc(NC(=O)c2[nH]c(C)c(C(C)=O)c2C)ccc1N1CCOCC1	Mdm2 MdmX PPI 61.2 | Mdm2-MdmX conf inactive
O=C(Cc1n[nH]c(=O)c2ccccc12)OCc1c(Cl)cccc1Cl	Mdm2 MdmX PPI 57 | Mdm2-MdmX conf 55 | FLuc counter 62
COCC(C)NC(=O)c1cc(-c2ccccc2OC)on1 (centres undefined)	none
Cc1ccc2[nH]c3c(=O)n(CC(=O)Nc4ccccc4N4CCN(C)CC4)ncc3c2c1	Mdm2 MdmX PPI 61.2 | Mdm2-MdmX conf inactive
COc1cccc2c1OC1(C)CC2N(C(=O)c2ccco2)C(=S)N1c1ccc(F)cc1 (centres undefined)	Mdm2 MdmX PPI 65 | Mdm2-MdmX conf 53 | FLuc counter 70
CC(C)CC(=O)NC(c1cccs1)c1ccc2cccnc2c1O (centres undefined)	T cruzi repl 60, Beta cell apopt 110, Calb FLC 107, CSC inhib 102, Mdm2 MdmX PPI 72 | Mdm2-MdmX conf 85 | FLuc counter inactive
CC(C)Cn1c(=O)c(C(=O)Nc2ccncc2)c(O)c2ccccc21	CSC inhib 135, Mdm2 MdmX PPI 69 | Mdm2-MdmX conf 51 | FLuc counter 38
Cn1nnnc1Sc1ncnc2scc(-c3ccc([N+](=O)[O-])cc3)c12	Mdm2 MdmX PPI 99 (no result: T cruzi repl, Calb FLC) | Mdm2-MdmX conf 100 | FLuc counter 50
O=[N+]([O-])c1cnccc1Nc1cccc(F)c1	none

High-throughput results (PubChem BioAssay)
